Source: ChEMBL document CHEMBL1158680, “Chemical constituents and biological activities of the fruit of Zanthoxylum integrifoliolum” (1999)
Calls of active or inactive are those of the source. The rule behind the calls is not given here.

What was measured:
[1] = Antiplatelet activity against rabbit platelets assessed as inhibition of PAF-induced platelet aggregation at 20 ug/ml preincubated for 3 mins by turbidimetric method; format: functional, Oryctolagus cuniculus; design: scale not given: the % may be the effect or the level left
How it was run: (§1)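 Washed rabbit platelets were preincubated with test sample or 0.5% DMSO vehicle for 3 min at 37 °C. Inducers were thrombin 0.1 U/mL, arachidonic acid 100 μM, collagen 10 μg/mL or PAF 2 nM. Turbidimetric read-out took platelet suspension absorbance as 0% and platelet-free Tyrode's as 100% aggregation, measured at 6 min. Results are mean ± SEM with n per entry.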

[2] = (§2) Antiplatelet activity against rabbit platelets assessed as inhibition of collagen-induced platelet aggregation at 50 ug/ml preincubated for 3 mins by turbidimetric method; format: functional, Oryctolagus cuniculus; design: scale not given: the % may be the effect or the level left; how it was run: as §1
[3] = Antiplatelet activity against rabbit platelets assessed as inhibition of PAF-induced platelet aggregation at 100 ug/ml preincubated for 3 mins by turbidimetric method; format: functional, Oryctolagus cuniculus; design: scale not given: the % may be the effect or the level left; how it was run: as §1
[4] = tested on: Aorta; assay: Vasorelaxation activity in rat aorta assessed as inhibition of K+-induced contraction at 5 ug/ml preincubated for 15 mins relative to control; format: functional; design: scale not given: the % may be the effect or the level left
How it was run: (§3)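 Rat aorta was preincubated with test sample or 0.1% DMSO vehicle at 37 °C for 15 min. Contraction was then evoked with high K+ (80 mM) or norepinephrine (3 μM). Response is expressed as percent of control contraction, mean ± SEM, n = 3.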

[5] = tested on: Aorta; assay: Vasorelaxation activity in rat aorta assessed as inhibition of norepinephrine-induced phasic contraction at 50 ug/ml preincubated for 15 mins relative to control; format: functional; design: scale not given: the % may be the effect or the level left; how it was run: as §3
[6] = Antiplatelet activity against rabbit platelets assessed as inhibition of PAF-induced platelet aggregation at 50 ug/ml preincubated for 3 mins by turbidimetric method; format: functional, Oryctolagus cuniculus; design: scale not given: the % may be the effect or the level left; how it was run: as §1
[7] = Antiplatelet activity against rabbit platelets assessed as inhibition of arachidonic acid-induced platelet aggregation at 20 ug/ml preincubated for 3 mins by turbidimetric method; format: functional, Oryctolagus cuniculus; design: scale not given: the % may be the effect or the level left; how it was run: as §1
[8] = tested on: Aorta; assay: Vasorelaxation activity in rat aorta assessed as inhibition of norepinephrine-induced tonic contraction at 50 ug/ml preincubated for 15 mins relative to control; format: functional; design: scale not given: the % may be the effect or the level left; how it was run: as §3
[9] = Antiplatelet activity against rabbit platelets assessed as inhibition of collagen-induced platelet aggregation at 20 ug/ml preincubated for 3 mins by turbidimetric method; format: functional, Oryctolagus cuniculus; design: scale not given: the % may be the effect or the level left; how it was run: as §1
[10] = (§4) Antiplatelet activity against rabbit platelets assessed as inhibition of arachidonic acid-induced platelet aggregation at 50 ug/ml preincubated for 3 mins by turbidimetric method; format: functional, Oryctolagus cuniculus; design: scale not given: the % may be the effect or the level left; how it was run: as §1
[11] = Antiplatelet activity against rabbit platelets assessed as inhibition of thrombin-induced platelet aggregation at 100 ug/ml preincubated for 3 mins by turbidimetric method; format: functional, Oryctolagus cuniculus; design: scale not given: the % may be the effect or the level left; how it was run: as §1
[12] = tested on: Aorta; assay: Vasorelaxation activity in rat aorta assessed as inhibition of norepinephrine-induced phasic contraction at 15 ug/ml preincubated for 15 mins relative to control; format: functional; design: scale not given: the % may be the effect or the level left; how it was run: as §3
[13] = (§5) Antiplatelet activity against rabbit platelets assessed as inhibition of collagen-induced platelet aggregation at 100 ug/ml preincubated for 3 mins by turbidimetric method; format: functional, Oryctolagus cuniculus; design: scale not given: the % may be the effect or the level left; how it was run: as §1
[14] = tested on: Aorta; assay: Vasorelaxation activity in rat aorta assessed as inhibition of K+-induced contraction at 50 ug/ml preincubated for 15 mins relative to control; format: functional; design: scale not given: the % may be the effect or the level left; how it was run: as §3
[15] = tested on: Aorta; assay: Vasorelaxation activity in rat aorta assessed as inhibition of norepinephrine-induced tonic contraction at 15 ug/ml preincubated for 15 mins relative to control; format: functional; design: scale not given: the % may be the effect or the level left; how it was run: as §3
[16] = Antiplatelet activity against rabbit platelets assessed as inhibition of thrombin-induced platelet aggregation at 20 ug/ml preincubated for 3 mins by turbidimetric method; format: functional, Oryctolagus cuniculus; design: scale not given: the % may be the effect or the level left; how it was run: as §1
[17] = (§6) Antiplatelet activity against rabbit platelets assessed as inhibition of arachidonic acid-induced platelet aggregation at 100 ug/ml preincubated for 3 mins by turbidimetric method; format: functional, Oryctolagus cuniculus; design: scale not given: the % may be the effect or the level left; how it was run: as §1
[18] = tested on: Aorta; assay: Vasorelaxation activity in rat aorta assessed as inhibition of K+-induced contraction at 15 ug/ml preincubated for 15 mins relative to control; format: functional; design: scale not given: the % may be the effect or the level left; how it was run: as §3
[19] = Antiplatelet activity against rabbit platelets assessed as inhibition of thrombin-induced platelet aggregation at 50 ug/ml preincubated for 3 mins by turbidimetric method; format: functional, Oryctolagus cuniculus; design: scale not given: the % may be the effect or the level left; how it was run: as §1
[20] = Antiplatelet activity against rabbit platelets assessed as inhibition of arachidonic acid-induced platelet aggregation at 5 ug/ml preincubated for 3 mins by turbidimetric method; format: functional, Oryctolagus cuniculus; design: scale not given: the % may be the effect or the level left
How it was run: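 Washed rabbit platelet suspension preincubated with DMSO (0.5%, control) or sample at 37 °C for 3 min. Arachidonic acid (100 μM) then added. Turbidimetric read-out with platelet suspension as 0% and platelet-free Tyrode's solution as 100% aggregation. Percent aggregation read at 6 min. Means ± S.E.M. (n).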

[21] = Antiplatelet activity against rabbit platelets assessed as inhibition of arachidonic acid-induced platelet aggregation at 10 ug/ml preincubated for 3 mins by turbidimetric method; format: functional, Oryctolagus cuniculus; design: scale not given: the % may be the effect or the level left; how it was run: as §1
[22] = tested on: Aorta; assay: Vasorelaxation activity in rat aorta assessed as inhibition of norepinephrine-induced phasic contraction at 30 ug/ml preincubated for 15 mins relative to control; format: functional; design: scale not given: the % may be the effect or the level left; how it was run: as §3
[23] = tested on: Aorta; assay: Vasorelaxation activity in rat aorta assessed as inhibition of K+-induced contraction at 100 ug/ml preincubated for 15 mins relative to control; format: functional; design: scale not given: the % may be the effect or the level left; how it was run: as §3
[24] = tested on: Aorta; assay: Vasorelaxation activity in rat aorta assessed as inhibition of norepinephrine-induced tonic contraction at 100 ug/ml preincubated for 15 mins relative to control; format: functional; design: scale not given: the % may be the effect or the level left; how it was run: as §3
[25] = tested on: Aorta; assay: Vasorelaxation activity in rat aorta assessed as inhibition of K+-induced contraction at 30 ug/ml preincubated for 15 mins relative to control; format: functional; design: scale not given: the % may be the effect or the level left; how it was run: as §3
[26] = tested on: Aorta; assay: Vasorelaxation activity in rat aorta assessed as inhibition of norepinephrine-induced tonic contraction at 30 ug/ml preincubated for 15 mins relative to control; format: functional; design: scale not given: the % may be the effect or the level left; how it was run: as §3
[27] = tested on: Aorta; assay: Vasorelaxation activity in rat aorta assessed as inhibition of norepinephrine-induced phasic contraction at 100 ug/ml preincubated for 15 mins relative to control; format: functional; design: scale not given: the % may be the effect or the level left; how it was run: as §3
[28] = tested on: Platelet; assay: as §2; format: functional; details: Oryctolagus cuniculus; how it was run: as §1
[29] = tested on: Platelet; assay: as §4; format: functional; details: Oryctolagus cuniculus; how it was run: as §1
[30] = tested on: Platelet; assay: as §5; format: functional; details: Oryctolagus cuniculus; how it was run: as §1
[31] = tested on: Platelet; assay: as §6; format: functional; details: Oryctolagus cuniculus; how it was run: as §1
[32] = tested on: Aorta; assay: Vasorelaxation activity in rat aorta assessed as inhibition of K+-induced contraction at 3.8 ug/ml preincubated for 15 mins relative to control; format: functional; design: scale not given: the % may be the effect or the level left; how it was run: as §3
[33] = Antiplatelet activity against rabbit platelets assessed as inhibition of PAF-induced platelet aggregation at 25 ug/ml preincubated for 3 mins by turbidimetric method; format: functional, Oryctolagus cuniculus; design: scale not given: the % may be the effect or the level left; how it was run: as §1
[34] = Antiplatelet activity against rabbit platelets assessed as inhibition of arachidonic acid-induced platelet aggregation at 25 ug/ml preincubated for 3 mins by turbidimetric method; format: functional, Oryctolagus cuniculus; design: scale not given: the % may be the effect or the level left; how it was run: as §1
[35] = Antiplatelet activity against rabbit platelets assessed as inhibition of collagen-induced platelet aggregation at 25 ug/ml preincubated for 3 mins by turbidimetric method; format: functional, Oryctolagus cuniculus; design: scale not given: the % may be the effect or the level left; how it was run: as §1
[36] = tested on: Aorta; assay: Vasorelaxation activity in rat aorta assessed as inhibition of norepinephrine-induced tonic contraction at 12.5 ug/ml preincubated for 15 mins relative to control; format: functional; design: scale not given: the % may be the effect or the level left; how it was run: as §3
[37] = Antiplatelet activity against rabbit platelets assessed as inhibition of thrombin-induced platelet aggregation at 25 ug/ml preincubated for 3 mins by turbidimetric method; format: functional, Oryctolagus cuniculus; design: scale not given: the % may be the effect or the level left; how it was run: as §1
[38] = tested on: Aorta; assay: Vasorelaxation activity in rat aorta assessed as inhibition of norepinephrine-induced phasic contraction at 12.5 ug/ml preincubated for 15 mins relative to control; format: functional; design: scale not given: the % may be the effect or the level left; how it was run: as §3
[39] = tested on: Aorta; assay: Vasorelaxation activity in rat aorta assessed as inhibition of K+-induced contraction at 12.5 ug/ml preincubated for 15 mins relative to control; format: functional; design: scale not given: the % may be the effect or the level left; how it was run: as §3
[40] = Antiplatelet activity against rabbit platelets assessed as inhibition of PAF-induced platelet aggregation at 10 ug/ml preincubated for 3 mins by turbidimetric method; format: functional, Oryctolagus cuniculus; design: scale not given: the % may be the effect or the level left; how it was run: as §1
[41] = Antiplatelet activity against rabbit platelets assessed as inhibition of thrombin-induced platelet aggregation at 10 ug/ml preincubated for 3 mins by turbidimetric method; format: functional, Oryctolagus cuniculus; design: scale not given: the % may be the effect or the level left; how it was run: as §1
[42] = Antiplatelet activity against rabbit platelets assessed as inhibition of collagen-induced platelet aggregation at 10 ug/ml preincubated for 3 mins by turbidimetric method; format: functional, Oryctolagus cuniculus; design: scale not given: the % may be the effect or the level left; how it was run: as §1

Structure (SMILES)	Activity [1]	Activity [3]	Activity [5]	Activity [6]	Activity [7]	Activity [8]	Activity [9]	Activity [10]	Activity [11]	Activity [13]	Activity [14]	Activity [16]	Activity [17]	Activity [21]	further results
CCCCCCC(=O)CC/C=C/C=C/C(=O)NCC(C)C [LANYUAMIDE I]	76%	0%	77.1%	20%	15.6%	45.5%	2.7%	0%	8.9%	0%	28.6%	80.4%	0%	–	Activity [2]: 0%; Activity [4]: 82%; Activity [12]: 100%; Activity [15]: 77.1%; Activity [18]: 47.6%; Activity [19]: 75.7%
CC/C=C\C/C=C\CC/C=C/C=C/C(=O)NCC(C)(C)O	–	38.4%	–	–	4%	–	–	0%	89.2%	0%	–	–	0%	27.8%	Activity [20]: 46.2%
COc1ccc(-c2oc3c(OC)c(O)cc(O)c3c(=O)c2O)cc1 [PRUDOMESTIN]	–	73.3%	–	–	0%	–	–	–	87.5%	58.1%	–	–	0%	64.5%	Activity [22]: 100.6%; Activity [23]: 36.7%; Activity [24]: 46.7%; Activity [25]: 83.4%; Activity [26]: 97.8%; Activity [27]: 20%
c1cc2c(cc1[C@H]1OC[C@H]3[C@@H]1CO[C@@H]3c1ccc3c(c1)OCO3)OCO2 [SESAMIN]	83.7%	–	–	–	82.3%	–	83.2%	–	–	–	–	87.8%	–	–	Activity [28]: inactive; Activity [29]: inactive; Activity [30]: inactive; Activity [31]: inactive
COc1cccc2c1c1ccnc3ccc(=O)n2c31	–	–	–	–	–	–	–	–	–	–	–	–	–	–	Activity [32]: 74.5%; Activity [33]: 84.8%; Activity [34]: 80.4%; Activity [35]: 76.3%; Activity [36]: 78.9%; Activity [37]: 90.3%; Activity [38]: 88.4%; Activity [39]: 57.9%
CCC(=O)CC/C=C\CC/C=C/C=C/C(=O)NCC(C)C [LANYUAMIDE II]	70.5%	0%	83.8%	0%	0%	78.5%	0%	–	0%	0%	36.1%	75.2%	0%	44.2%	Activity [40]: 77.8%; Activity [41]: 77.6%; Activity [42]: 10.5%; Activity [18]: 72.5%; Activity [19]: 35.9%
COc1cc2ccc(=O)oc2cc1O [SCOPOLETIN]	–	78.2%	91.9%	–	–	81.6%	–	–	89.8%	80.9%	88.4%	–	80.5%	–	–
CCCCCCCCC/C=C/C=C/C(=O)NCC(C)(C)O [TETRAHYDROBUNGEANOOL]	–	6.7%	–	82.7%	–	–	–	58.3%	74%	0%	–	–	0%	–	–
CC/C=C/C/C=C\CC/C=C/C=C/C(=O)NCC(C)(C)O	–	38.4%	–	–	4%	–	–	0%	89.2%	0%	–	–	0%	27.8%	Activity [20]: 46.2%
